Results published in ChEMBL document CHEMBL1821688, “Synthesis and biological evaluation of (±)-3-(2-(2-fluorobenzyloxy) naphthalen-6-yl)-2-aminopropanoic acid derivatives as novel PTP1B inhibitors” (Eur J Med Chem, 2011).
Activity calls are given as the source filed them. The calls are words filed in the database; no cut-off is given here.

Experiments:
[1] = Selectivity ratio of IC50 for TCPTP to IC50 for PTP1B
[2] = molecular target: T1, Tyrosine-protein phosphatase non-receptor type 1 (Homo sapiens, UniProt P18031); experiment: Inhibition of PTP1B using p-nitrophenyl phosphate as substrate
T1 sequence (P18031 whole entry): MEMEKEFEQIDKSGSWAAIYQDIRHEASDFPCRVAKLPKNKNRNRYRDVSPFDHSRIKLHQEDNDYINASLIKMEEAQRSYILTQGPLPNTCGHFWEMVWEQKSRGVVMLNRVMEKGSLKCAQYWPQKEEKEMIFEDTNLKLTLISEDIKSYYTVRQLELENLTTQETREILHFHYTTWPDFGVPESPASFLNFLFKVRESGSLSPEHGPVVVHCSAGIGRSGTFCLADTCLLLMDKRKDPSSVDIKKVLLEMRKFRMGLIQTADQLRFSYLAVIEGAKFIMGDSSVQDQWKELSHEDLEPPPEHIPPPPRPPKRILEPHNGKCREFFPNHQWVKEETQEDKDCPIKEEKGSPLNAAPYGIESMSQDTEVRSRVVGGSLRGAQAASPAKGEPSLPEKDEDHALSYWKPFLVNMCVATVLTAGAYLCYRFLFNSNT
Outline: (§1)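 IC50 values were obtained by regression analysis and reported as mean ± SD of three replicate determinations.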

[3] = molecular target: T2, Tyrosine-protein phosphatase non-receptor type 2 (Homo sapiens, UniProt P17706); experiment: Inhibition of TCPTP; outline: as §1
T2 sequence (P17706 whole entry): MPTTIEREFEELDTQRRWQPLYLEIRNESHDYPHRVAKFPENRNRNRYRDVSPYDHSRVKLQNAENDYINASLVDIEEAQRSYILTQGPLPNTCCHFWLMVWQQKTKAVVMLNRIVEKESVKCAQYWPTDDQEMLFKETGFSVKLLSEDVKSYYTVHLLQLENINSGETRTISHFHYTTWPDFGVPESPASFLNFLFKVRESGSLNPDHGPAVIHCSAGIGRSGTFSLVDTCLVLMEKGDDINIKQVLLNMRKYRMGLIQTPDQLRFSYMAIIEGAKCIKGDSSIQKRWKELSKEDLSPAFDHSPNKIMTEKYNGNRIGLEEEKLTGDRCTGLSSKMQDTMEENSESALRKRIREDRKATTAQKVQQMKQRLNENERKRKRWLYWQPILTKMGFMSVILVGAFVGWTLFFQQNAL

[4] = molecular target: Receptor-type tyrosine-protein phosphatase alpha (Homo sapiens) (UniProt P18433); experiment: Inhibition of human recombinant PTPalpha at 20 ug/mL
Sequence of Receptor-type tyrosine-protein phosphatase alpha (Homo sapiens) (P18433 20-802 limits assumed): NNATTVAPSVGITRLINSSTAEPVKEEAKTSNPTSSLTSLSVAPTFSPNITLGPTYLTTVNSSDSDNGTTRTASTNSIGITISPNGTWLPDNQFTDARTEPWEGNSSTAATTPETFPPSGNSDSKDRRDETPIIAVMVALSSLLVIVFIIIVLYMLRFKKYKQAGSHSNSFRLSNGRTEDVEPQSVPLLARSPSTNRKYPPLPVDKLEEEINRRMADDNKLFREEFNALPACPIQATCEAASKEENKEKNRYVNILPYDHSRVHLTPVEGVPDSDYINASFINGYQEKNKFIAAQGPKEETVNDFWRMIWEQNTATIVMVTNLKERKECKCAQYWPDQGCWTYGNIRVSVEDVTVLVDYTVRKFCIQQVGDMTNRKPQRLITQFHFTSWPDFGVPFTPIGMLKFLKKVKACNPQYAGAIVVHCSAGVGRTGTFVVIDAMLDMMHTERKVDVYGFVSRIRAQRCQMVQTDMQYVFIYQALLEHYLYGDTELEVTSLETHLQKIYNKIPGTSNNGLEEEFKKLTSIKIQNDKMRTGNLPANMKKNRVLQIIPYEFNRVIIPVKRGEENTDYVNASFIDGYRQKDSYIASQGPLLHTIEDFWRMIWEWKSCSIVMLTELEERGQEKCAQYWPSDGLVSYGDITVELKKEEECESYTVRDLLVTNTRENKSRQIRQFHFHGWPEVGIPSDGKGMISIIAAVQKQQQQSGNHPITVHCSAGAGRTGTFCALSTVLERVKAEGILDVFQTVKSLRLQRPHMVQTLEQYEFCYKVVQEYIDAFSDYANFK

[5] = molecular target: T3, Tyrosine-protein phosphatase non-receptor type 6 (Homo sapiens, UniProt P29350); experiment: Inhibition of human recombinant SHP1 in Tris buffer of pH 8 at 20 ug/mL
T3 sequence (P29350 whole entry): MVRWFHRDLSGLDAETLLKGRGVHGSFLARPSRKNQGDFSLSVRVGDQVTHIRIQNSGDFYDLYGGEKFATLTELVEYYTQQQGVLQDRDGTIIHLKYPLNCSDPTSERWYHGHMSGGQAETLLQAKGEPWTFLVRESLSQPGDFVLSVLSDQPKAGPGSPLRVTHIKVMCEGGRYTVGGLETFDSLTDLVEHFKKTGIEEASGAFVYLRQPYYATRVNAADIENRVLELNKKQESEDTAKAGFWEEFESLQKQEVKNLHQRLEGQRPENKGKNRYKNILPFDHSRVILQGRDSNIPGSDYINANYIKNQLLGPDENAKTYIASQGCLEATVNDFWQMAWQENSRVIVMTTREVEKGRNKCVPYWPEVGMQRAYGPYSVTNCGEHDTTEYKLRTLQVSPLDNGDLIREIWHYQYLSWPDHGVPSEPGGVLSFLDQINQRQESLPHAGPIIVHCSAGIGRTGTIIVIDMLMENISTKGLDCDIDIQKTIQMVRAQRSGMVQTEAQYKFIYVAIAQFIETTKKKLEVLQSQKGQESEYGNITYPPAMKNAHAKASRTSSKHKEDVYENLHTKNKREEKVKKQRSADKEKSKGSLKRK

[6] = molecular target: T4, M-phase inducer phosphatase 2 (Homo sapiens, UniProt P30305); experiment: Inhibition of human recombinant CDC25B; outline: as §1
T4 sequence (P30305 whole entry): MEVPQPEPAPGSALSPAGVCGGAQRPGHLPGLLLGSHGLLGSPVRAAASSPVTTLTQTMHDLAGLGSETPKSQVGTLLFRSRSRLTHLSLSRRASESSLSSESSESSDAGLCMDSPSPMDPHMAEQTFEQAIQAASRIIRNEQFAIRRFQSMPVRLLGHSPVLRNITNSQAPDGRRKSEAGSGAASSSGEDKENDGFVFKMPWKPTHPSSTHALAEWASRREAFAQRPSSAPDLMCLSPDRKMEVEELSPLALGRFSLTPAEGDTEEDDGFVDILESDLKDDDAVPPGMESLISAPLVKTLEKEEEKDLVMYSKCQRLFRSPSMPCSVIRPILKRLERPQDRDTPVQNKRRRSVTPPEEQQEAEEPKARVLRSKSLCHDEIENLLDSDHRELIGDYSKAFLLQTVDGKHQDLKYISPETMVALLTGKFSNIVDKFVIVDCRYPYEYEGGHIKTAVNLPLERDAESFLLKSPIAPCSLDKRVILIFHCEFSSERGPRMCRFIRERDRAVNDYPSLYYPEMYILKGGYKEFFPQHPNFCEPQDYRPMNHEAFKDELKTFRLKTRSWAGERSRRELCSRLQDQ

[7] = molecular target: Receptor-type tyrosine-protein phosphatase F (Homo sapiens) (UniProt P10586); experiment: Inhibition of human recombinant LAR at 20 ug/mL
Sequence of Receptor-type tyrosine-protein phosphatase F (Homo sapiens) (P10586 whole entry): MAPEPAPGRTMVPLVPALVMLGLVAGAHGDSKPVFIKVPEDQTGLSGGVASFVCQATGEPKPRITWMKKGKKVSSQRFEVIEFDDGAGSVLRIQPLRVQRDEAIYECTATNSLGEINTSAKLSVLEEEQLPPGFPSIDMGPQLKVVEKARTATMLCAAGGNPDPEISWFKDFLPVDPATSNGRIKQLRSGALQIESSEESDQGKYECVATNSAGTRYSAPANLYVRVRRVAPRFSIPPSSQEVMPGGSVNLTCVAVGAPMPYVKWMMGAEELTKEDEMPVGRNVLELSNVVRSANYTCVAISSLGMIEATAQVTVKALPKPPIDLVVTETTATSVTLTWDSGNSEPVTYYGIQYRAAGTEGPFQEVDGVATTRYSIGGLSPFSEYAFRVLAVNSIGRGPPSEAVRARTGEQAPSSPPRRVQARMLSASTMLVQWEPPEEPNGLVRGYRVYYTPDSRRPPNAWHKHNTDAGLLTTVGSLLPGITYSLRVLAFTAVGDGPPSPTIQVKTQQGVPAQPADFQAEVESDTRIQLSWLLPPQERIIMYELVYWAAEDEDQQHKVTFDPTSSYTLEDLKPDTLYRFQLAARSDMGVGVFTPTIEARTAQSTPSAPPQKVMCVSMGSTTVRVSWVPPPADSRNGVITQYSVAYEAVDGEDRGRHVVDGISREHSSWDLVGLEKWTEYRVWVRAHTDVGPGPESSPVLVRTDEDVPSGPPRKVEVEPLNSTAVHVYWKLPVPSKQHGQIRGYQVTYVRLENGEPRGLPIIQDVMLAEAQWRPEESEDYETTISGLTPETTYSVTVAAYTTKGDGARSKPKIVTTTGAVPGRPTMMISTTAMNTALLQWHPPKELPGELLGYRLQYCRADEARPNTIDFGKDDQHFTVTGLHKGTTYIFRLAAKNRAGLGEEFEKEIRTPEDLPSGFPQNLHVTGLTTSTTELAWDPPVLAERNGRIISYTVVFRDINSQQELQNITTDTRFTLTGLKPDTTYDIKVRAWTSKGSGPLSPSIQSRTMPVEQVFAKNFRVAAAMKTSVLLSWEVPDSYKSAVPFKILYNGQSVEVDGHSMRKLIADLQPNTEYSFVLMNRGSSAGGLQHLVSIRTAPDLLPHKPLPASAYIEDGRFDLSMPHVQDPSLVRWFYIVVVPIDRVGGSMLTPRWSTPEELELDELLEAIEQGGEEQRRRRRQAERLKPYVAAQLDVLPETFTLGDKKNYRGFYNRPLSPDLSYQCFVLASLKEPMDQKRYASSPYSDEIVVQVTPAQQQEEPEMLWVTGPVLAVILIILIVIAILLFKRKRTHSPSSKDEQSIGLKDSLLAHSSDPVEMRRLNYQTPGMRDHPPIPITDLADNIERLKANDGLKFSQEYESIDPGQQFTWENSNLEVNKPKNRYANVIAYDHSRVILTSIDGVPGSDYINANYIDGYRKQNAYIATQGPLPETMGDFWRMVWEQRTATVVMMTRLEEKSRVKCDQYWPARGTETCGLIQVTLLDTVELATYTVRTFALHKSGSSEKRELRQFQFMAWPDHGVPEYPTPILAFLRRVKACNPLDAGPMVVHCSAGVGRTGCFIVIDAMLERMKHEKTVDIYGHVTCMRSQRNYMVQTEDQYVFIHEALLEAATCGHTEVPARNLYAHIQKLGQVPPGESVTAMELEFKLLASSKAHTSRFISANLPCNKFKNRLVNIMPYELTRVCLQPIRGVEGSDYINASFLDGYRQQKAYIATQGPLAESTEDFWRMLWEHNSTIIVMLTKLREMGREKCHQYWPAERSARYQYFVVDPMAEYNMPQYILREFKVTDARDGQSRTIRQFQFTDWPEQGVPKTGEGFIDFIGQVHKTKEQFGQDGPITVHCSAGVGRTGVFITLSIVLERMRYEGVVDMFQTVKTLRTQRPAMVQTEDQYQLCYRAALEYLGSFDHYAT

[8] = molecular target: T5, Tyrosine-protein phosphatase non-receptor type 1 (Homo sapiens) (UniProt P18031); settings: 2.5 to 10 uM
T5 sequence (whole entry): T1 sequence (P18031 whole entry)

[9] = molecular target: T3, Tyrosine-protein phosphatase non-receptor type 6; experiment: Inhibition of human recombinant SHP1 in Tris buffer at pH 8 using OMPF as substrate; outline: as §1
[10] = molecular target: T5, Tyrosine-protein phosphatase non-receptor type 1 (Homo sapiens); settings: 2.5 to 10 uM; remark: listed apart in the source

Structure (SMILES)	Ratio IC50 [1]	IC50 [2] [µM]	IC50 [3] [µM]	inhibition [4]	inhibition [5]	IC50 [6] [µM]	inhibition [7]	inhibition [8]	IC50 [9] [µM]	inhibition [10]
NC(Cc1ccc2cc(OCc3ccccc3F)ccc2c1)C(=O)O (racemic)	1	24.7	–	–	–	–	–	–	–	–
O=C(NC(Cc1ccc2cc(O)ccc2c1)C(=O)O)c1ccccc1 (racemic)	1	> 300	–	–	–	–	–	–	–	–
O=C(/C=C/c1ccc(Br)cc1)NC(Cc1ccc2cc(OCc3ccccc3F)ccc2c1)C(=O)O (racemic)	1	1.57	3.67	inactive	–	2.49	inactive	–	13	–
O=C(/C=C/c1cccc(Cl)c1)NC(Cc1ccc2cc(OCc3ccccc3F)ccc2c1)C(=O)O (racemic)	1	4	7.24	inactive	–	5.35	inactive	–	13.2	–
COc1ccc(COc2ccc3cc(CC(NC(=O)c4ccccc4)C(=O)O)ccc3c2)cc1 (racemic)	1	14.3	–	–	–	–	–	–	–	–
COc1ccc(/C=C/C(=O)NC(Cc2ccc3cc(OCc4ccccc4F)ccc3c2)C(=O)O)cc1 (racemic)	1	5.9	9.21	inactive	inactive	14	inactive	–	–	–
COc1ccc(/C=C/C(=O)NC(Cc2ccc3cc(OCc4ccccc4F)ccc3c2)C(=O)O)cc1OC (racemic)	1	4.45	9.49	inactive	inactive	7.04	inactive	–	–	–
C[C@H]1[C@H](C)CC[C@]2(C(=O)O)CC[C@]3(C)C(=CC[C@@H]4[C@@]5(C)CC[C@H](O)C(C)(C)[C@@H]5CC[C@]43C)[C@H]12 [URSOLIC ACID]	–	–	6.7	–	–	–	–	–	–	–
O=C(COc1ccc(Cl)cc1)NC(Cc1ccc2cc(OCc3ccccc3F)ccc2c1)C(=O)O (racemic)	1	10.8	17.5	inactive	inactive	13.7	inactive	–	–	–
O=C(/C=C/c1ccccc1Br)NC(Cc1ccc2cc(OCc3ccccc3F)ccc2c1)C(=O)O (racemic)	1	1.77	4.66	inactive	–	2.89	inactive	–	11	–
Cc1ccc(/C=C/C(=O)NC(Cc2ccc3cc(OCc4ccccc4F)ccc3c2)C(=O)O)cc1 (racemic)	1	6.48	18.2	inactive	inactive	11.6	inactive	–	–	–
O=C(/C=C/c1ccccc1)NC(Cc1ccc2cc(OCc3ccccc3F)ccc2c1)C(=O)O (racemic)	–	8.88	18.9	inactive	inactive	14.7	inactive	–	–	–
O=C(/C=C/c1ccc(F)cc1)NC(Cc1ccc2cc(OCc3ccccc3F)ccc2c1)C(=O)O (racemic)	1	3.38	5.96	inactive	–	6.6	inactive	–	18.5	–
O=C(/C=C/c1ccc(Cl)cc1)NC(Cc1ccc2cc(OCc3ccccc3F)ccc2c1)C(=O)O (racemic)	1	2.59	4.33	inactive	–	2.63	inactive	–	16.3	–

Continued, values first:

Ratio IC50 [1]	IC50 [2] [µM]	IC50 [3] [µM]	inhibition [4]	inhibition [5]	IC50 [6] [µM]	inhibition [7]	inhibition [8]	IC50 [9] [µM]	inhibition [10]	Structure (SMILES)
1	6.55	9.43	inactive	inactive	19.4	inactive	–	–	–	O=C(NC(Cc1ccc2cc(OCc3ccccc3F)ccc2c1)C(=O)O)c1ccccc1 (racemic)
3	1.25	3.84	inactive	–	3.08	inactive	Active	2.43	tde	O=C(/C=C/c1ccccc1Cl)NC(Cc1ccc2cc(OCc3ccccc3F)ccc2c1)C(=O)O (racemic)
1	8.15	15.2	inactive	–	10.7	inactive	–	16.4	–	COc1cccc(/C=C/C(=O)NC(Cc2ccc3cc(OCc4ccccc4F)ccc3c2)C(=O)O)c1 (racemic)
1	2.79	6.08	inactive	–	5.13	inactive	–	26.5	–	O=C(/C=C/c1cccc(F)c1)NC(Cc1ccc2cc(OCc3ccccc3F)ccc2c1)C(=O)O (racemic)
–	4.71	15.3	inactive	–	5.63	inactive	–	10.7	–	O=C(/C=C/c1ccc(Cl)c(Cl)c1)NC(Cc1ccc2cc(OCc3ccccc3F)ccc2c1)C(=O)O (racemic)
1	11.1	–	–	–	–	–	–	–	–	CC(C)(C)OC(=O)NC(Cc1ccc2cc(OCc3ccccc3F)ccc2c1)C(=O)O (racemic)
1	21.7	–	–	–	–	–	–	–	–	O=C(NC(Cc1ccc2cc(OCc3ccc(Cl)cc3)ccc2c1)C(=O)O)c1ccccc1 (racemic)
1	4.22	6.11	inactive	–	8.93	inactive	–	12.5	–	O=C(/C=C/c1ccc(Cl)cc1Cl)NC(Cc1ccc2cc(OCc3ccccc3F)ccc2c1)C(=O)O (racemic)
1	2.49	3.02	inactive	–	4.58	inactive	–	9.84	–	O=C(/C=C/c1ccccc1F)NC(Cc1ccc2cc(OCc3ccccc3F)ccc2c1)C(=O)O (racemic)
1	7.91	12.9	inactive	–	8.44	inactive	–	15.6	–	O=C(Cc1ccc(Cl)cc1)NC(Cc1ccc2cc(OCc3ccccc3F)ccc2c1)C(=O)O (racemic)
–	11.4	27.3	inactive	inactive	15.2	inactive	–	–	–	O=C(CCc1ccccc1)NC(Cc1ccc2cc(OCc3ccccc3F)ccc2c1)C(=O)O (racemic)
1	> 300	–	–	–	–	–	–	–	–	CC(C)(C)OC(=O)NC(Cc1ccc2cc(O)ccc2c1)C(=O)O (racemic)
